For 9 compounds, Ratio and Selectivity ratio results are on record in ChEMBL document CHEMBL1127548, “N-benzylnaltrindoles as long-acting delta-opioid receptor antagonists” (J Med Chem, 1994).

Assay [1] concerns the target Mu-type opioid receptor (Cavia porcellus) (UniProt P97266). In words: Antagonist potency using morphine at mu-opioid receptor in electrically stimulated guinea pig ileal longitudinal muscle (GPI); IC50 ratio. It counts as functional. The method in brief:
(§1)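 Electrically stimulated tissue: agonists were morphine (μ) and ethylketazocine (κ) in guinea pig ileal longitudinal muscle, and DADLE (δ) in mouse vas deferens. Antagonist at 100 nM was incubated 15 min. IC50 ratio is agonist IC50 with antagonist divided by control IC50 in the same preparation, n ≥ 3, ±SE.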

Assay [2] concerns the target Delta-type opioid receptor (Mus musculus) (UniProt P32300). Kind of assay: Antagonist potency was determined using D-Ala2, D-Leu5 enkephalin28 (DADLE) at delta-opioid receptor in mouse vas deferens (MVD); IC50 ratio. It counts as functional. The method, boiled down: as §1
Assay [3] addresses Kappa-type opioid receptor (Cavia porcellus) (UniProt P41144). Kind of assay: Antagonist potency was determined using ethylketazocine at kappa-opioid receptor in electrically stimulated guinea pig ileal longitudinal muscle (GPI); IC50 ratio. The class given is functional. The method in brief:
as §1

The target in assay [4] is Opioid receptors; delta & kappa (Homo sapiens) (UniProt P41145+P41143). In words: Selectivity ratio is the ratio between delta and kappa receptor. It counts as protein assay. The method in brief:
(§2)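 Selectivity ratio is the DADLE IC50 ratio divided by the morphine (δ/μ) or ethylketazocine (δ/κ) IC50 ratio. These IC50 ratios come from smooth muscle with 100 nM antagonist, 15 min. A value of 1 was used wherever an IC50 ratio was <1.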

Assay [5] deals with Opioid receptors; mu & delta (Homo sapiens) (UniProt P41143+P35372). In words: Selectivity ratio is the ratio between delta and mu receptor. The class given is protein assay. The method, boiled down:
as §2

For assay [6], the target named is Delta-type opioid receptor (Mus musculus) (UniProt P32300). In words: Antagonist potency was determined using […] in delta2-opioid receptor by icv administration in mouse after 24 hr; ED50 ratio. It counts as functional, organism-based. The method in brief:
(§3)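 Mouse abdominal stretch antinociception assay. Antagonist was given icv at 5 nmol, with agonists tested 24 h later. DSLET and DPDPE were given icv; morphine and U50488 were given sc. ED50 ratio is agonist ED50 with antagonist divided by control ED50, with 95% confidence limits.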

In assay [7] the target is Mu-type opioid receptor (Mus musculus) (UniProt P42866). In words: Antagonist potency was determined using morphine in mu-opioid receptor by icv administration in mouse after 24 hr; ED50 ratio. The class given is functional, organism-based. The method, boiled down:
as §3

The target in assay [8] is Kappa-type opioid receptor (Mus musculus) (UniProt P33534). In words: Antagonist potency was determined using U-50,488 in kappa-opioid receptor by icv administration in mouse after 24 hr; ED50 ratio. It counts as functional, organism-based. The method in brief:
as §3

Assay [9] deals with Delta-type opioid receptor (Mus musculus) (UniProt P32300). Kind of assay: Antagonist potency was determined using DPDPE in delta1-opioid receptor by icv administration in mouse after 24 hr; ED50 ratio. The class given is functional, organism-based. The method in brief:
as §3

Chain of Opioid receptors; mu & delta (Homo sapiens) (P35372 whole entry, looked up): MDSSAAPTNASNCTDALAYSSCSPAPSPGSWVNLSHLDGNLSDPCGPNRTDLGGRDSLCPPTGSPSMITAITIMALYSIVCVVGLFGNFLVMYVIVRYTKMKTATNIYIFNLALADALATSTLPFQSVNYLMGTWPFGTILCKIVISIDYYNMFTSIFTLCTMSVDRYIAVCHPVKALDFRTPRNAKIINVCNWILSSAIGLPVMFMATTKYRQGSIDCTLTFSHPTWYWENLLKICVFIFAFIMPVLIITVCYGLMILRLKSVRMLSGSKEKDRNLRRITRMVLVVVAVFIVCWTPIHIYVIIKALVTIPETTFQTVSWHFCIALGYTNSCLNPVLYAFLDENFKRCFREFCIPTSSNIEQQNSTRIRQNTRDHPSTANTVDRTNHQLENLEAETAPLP
Chain of Opioid receptors; mu & delta (Homo sapiens) (P41143 whole entry, looked up): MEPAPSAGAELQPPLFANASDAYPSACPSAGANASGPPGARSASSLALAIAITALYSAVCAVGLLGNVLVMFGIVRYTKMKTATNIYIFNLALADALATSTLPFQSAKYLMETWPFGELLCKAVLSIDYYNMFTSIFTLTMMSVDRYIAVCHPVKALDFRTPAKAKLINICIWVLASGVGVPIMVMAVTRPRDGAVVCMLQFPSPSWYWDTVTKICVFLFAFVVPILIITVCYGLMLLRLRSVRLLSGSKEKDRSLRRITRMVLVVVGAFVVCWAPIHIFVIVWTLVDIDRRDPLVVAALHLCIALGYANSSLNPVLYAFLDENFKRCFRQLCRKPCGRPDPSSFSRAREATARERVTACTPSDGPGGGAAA
Chain of Opioid receptors; delta & kappa (Homo sapiens) (P41143 whole entry, looked up): as above
Chain of Opioid receptors; delta & kappa (Homo sapiens) (P41145 whole entry, looked up): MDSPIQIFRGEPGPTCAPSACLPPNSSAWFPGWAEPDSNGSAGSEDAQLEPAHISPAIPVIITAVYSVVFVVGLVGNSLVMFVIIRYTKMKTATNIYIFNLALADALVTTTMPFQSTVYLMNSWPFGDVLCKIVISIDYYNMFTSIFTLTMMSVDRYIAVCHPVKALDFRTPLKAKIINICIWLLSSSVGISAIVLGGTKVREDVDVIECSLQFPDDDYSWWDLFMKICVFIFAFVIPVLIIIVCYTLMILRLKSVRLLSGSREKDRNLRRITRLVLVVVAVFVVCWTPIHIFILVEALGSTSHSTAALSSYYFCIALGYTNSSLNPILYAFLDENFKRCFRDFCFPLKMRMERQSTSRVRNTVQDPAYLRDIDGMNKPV
Chain of Kappa-type opioid receptor (Cavia porcellus) (P41144 whole entry): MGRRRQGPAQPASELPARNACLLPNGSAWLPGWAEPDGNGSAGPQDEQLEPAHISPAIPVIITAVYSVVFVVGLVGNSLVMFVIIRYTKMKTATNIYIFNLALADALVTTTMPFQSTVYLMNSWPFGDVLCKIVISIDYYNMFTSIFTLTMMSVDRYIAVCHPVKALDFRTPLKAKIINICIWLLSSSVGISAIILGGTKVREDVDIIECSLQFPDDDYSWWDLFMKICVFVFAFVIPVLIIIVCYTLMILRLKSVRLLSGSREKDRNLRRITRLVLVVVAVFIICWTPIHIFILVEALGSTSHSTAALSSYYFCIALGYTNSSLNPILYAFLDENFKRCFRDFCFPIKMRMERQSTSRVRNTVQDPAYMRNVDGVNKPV
Chain of Delta-type opioid receptor (Mus musculus) (P32300 whole entry): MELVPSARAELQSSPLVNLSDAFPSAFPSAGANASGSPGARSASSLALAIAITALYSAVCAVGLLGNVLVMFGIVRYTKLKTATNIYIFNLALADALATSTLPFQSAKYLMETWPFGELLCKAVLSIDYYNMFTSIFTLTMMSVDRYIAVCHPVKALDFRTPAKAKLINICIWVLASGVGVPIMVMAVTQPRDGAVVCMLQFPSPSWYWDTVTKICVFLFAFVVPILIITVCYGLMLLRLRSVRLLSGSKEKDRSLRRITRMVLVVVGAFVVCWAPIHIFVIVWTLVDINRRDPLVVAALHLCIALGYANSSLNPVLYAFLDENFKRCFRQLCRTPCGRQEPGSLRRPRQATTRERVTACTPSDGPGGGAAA
Chain of Mu-type opioid receptor (Cavia porcellus) (P97266 whole entry): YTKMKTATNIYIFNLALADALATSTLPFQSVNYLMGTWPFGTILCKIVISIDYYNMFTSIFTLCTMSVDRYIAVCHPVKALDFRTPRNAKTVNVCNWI
Chain of Mu-type opioid receptor (Mus musculus) (P42866 whole entry): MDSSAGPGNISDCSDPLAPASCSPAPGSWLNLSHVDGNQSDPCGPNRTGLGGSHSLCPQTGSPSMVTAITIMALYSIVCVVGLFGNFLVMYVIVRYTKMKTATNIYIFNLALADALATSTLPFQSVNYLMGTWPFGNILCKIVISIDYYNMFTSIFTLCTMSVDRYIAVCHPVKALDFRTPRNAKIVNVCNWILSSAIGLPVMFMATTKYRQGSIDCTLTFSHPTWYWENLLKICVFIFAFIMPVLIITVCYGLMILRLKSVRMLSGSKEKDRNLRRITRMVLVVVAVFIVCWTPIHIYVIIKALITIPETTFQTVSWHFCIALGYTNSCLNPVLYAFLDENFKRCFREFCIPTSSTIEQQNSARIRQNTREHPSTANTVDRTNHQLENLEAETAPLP
Chain of Kappa-type opioid receptor (Mus musculus) (P33534 whole entry): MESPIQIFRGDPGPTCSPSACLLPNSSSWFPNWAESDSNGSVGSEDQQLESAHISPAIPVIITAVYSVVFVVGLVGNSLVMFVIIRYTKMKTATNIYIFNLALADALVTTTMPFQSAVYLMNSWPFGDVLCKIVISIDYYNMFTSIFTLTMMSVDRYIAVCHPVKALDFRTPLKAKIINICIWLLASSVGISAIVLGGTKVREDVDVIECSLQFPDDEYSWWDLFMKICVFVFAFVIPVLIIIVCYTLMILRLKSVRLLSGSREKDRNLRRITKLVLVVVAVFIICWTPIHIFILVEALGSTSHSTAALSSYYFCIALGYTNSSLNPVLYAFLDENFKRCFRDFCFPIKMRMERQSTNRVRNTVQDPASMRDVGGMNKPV

On to `Nc1ccccc1Cn1c2c(c3ccccc31)C[C@@]1(O)[C@H]3Cc4ccc(O)c5c4[C@@]1(CCN3CC1CC1)[C@H]2O5`, for which the Ratio in [1] worked out at 1; in assay [2], 120; in [3], 0.9. For the same compound, the Selectivity ratio in [4] and in assay [5] was 120 in each case.

As for `Oc1ccc2c3c1O[C@H]1c4c(c5ccccc5n4Cc4ccccc4)C[C@@]4(O)[C@@H](C2)N(CC2CC2)CC[C@]314`, the Ratio worked out at 10 in assay [6]; 1.6 in [1]; 1.2 in assay [7]; 0.77 in assay [8]; 208 in assay [2]; 0.4 in [3]. Further, in [9], the Ratio is 1.3. The Selectivity ratio was 208 in assay [4] and 131 in assay [5].

On to `Nc1ccc(Cn2c3c(c4ccccc42)C[C@@]2(O)[C@H]4Cc5ccc(O)c6c5[C@@]2(CCN4CC2CC2)[C@H]3O6)cc1`, for which the Ratio was 5.9 in assay [6]; 2.7 in assay [1]; 1.1 in assay [7]; 0.64 in assay [8]; 288 in assay [2]; 1.5 in assay [3]. In addition, the Selectivity ratio in [4] was determined as 188; in [5], 106.

In the case of `O=[N+]([O-])c1cccc(Cn2c3c(c4ccccc42)C[C@@]2(O)[C@H]4Cc5ccc(O)c6c5[C@@]2(CCN4CC2CC2)[C@H]3O6)c1`, the values for the Ratio in [1], in [2] and in assay [3] were 0.9, 112 and 0.6, respectively. Also, the Selectivity ratio in [4] and in assay [5] was 112 each time.

Consider `O=[N+]([O-])c1ccc(Cn2c3c(c4ccccc42)C[C@@]2(O)[C@H]4Cc5ccc(O)c6c5[C@@]2(CCN4CC2CC2)[C@H]3O6)cc1`, for which the Ratio in assay [1] turned out to be 0.5; in assay [2], 38; in assay [3], 0.4. The Selectivity ratio in [4] and in assay [5] was 38 throughout.

For `Oc1ccc2c3c1O[C@H]1c4c(c5ccccc5n4Cc4c(F)c(F)c(F)c(F)c4F)C[C@@]4(O)[C@@H](C2)N(CC2CC2)CC[C@]314`, the Ratio in [1] is 1.4; in assay [2], 52; in assay [3] it was 0.7. Moreover, the Selectivity ratio in assay [4] was found to be 52; in assay [5] it was 37.

On to `Nc1cccc(Cn2c3c(c4ccccc42)C[C@@]2(O)[C@H]4Cc5ccc(O)c6c5[C@@]2(CCN4CC2CC2)[C@H]3O6)c1`, for which the Ratio worked out at 1.3 in [1], 148 in [2] and 1.5 in assay [3]. In addition, the values for the Selectivity ratio in assay [4] and in assay [5] were 100 and 111, respectively.

For `O=[N+]([O-])c1ccccc1Cn1c2c(c3ccccc31)C[C@@]1(O)[C@H]3Cc4ccc(O)c5c4[C@@]1(CCN3CC1CC1)[C@H]2O5`, the Ratio in assay [1] amounted to 2.3; in assay [2], 31; in assay [3], 0.8. Besides, the Selectivity ratio in assay [4] is 31; in assay [5] it was 13.

For `Oc1ccc2c3c1O[C@H]1c4[nH]c5ccccc5c4C[C@@]4(O)[C@@H](C2)N(CC2CC2)CC[C@]314`, the Ratio was determined as 11.2 in [1], 459 in [2] and 1.3 in assay [3]. For the same compound, the Selectivity ratio in assay [4] came to 353; in [5] it was 41.
